Assay outcomes (PubChem)
Gli-Sufu antag: antagonists of Gli-Sufu signaling; AID 588413; Sufu-KO-LIGHT fibroblasts, Gli luciferase reporter luminescence; inhibition, % at 5 µM; actives 0.74% (n = 340,000);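 active = inhibition above about 55%, limit read from the data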;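 also: 0% = DMSO-treated cells and 100% = wells with medium but no cells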
iPSC survival up: enhancers of human iPSC single-cell survival; hiPSC single-cell survival, ATPlite luminescence; 100% = ROCK inhibitor wells, 0% = DMSO; actives 0.044% (n = 360,000); survival enhancement, % at 20 µM; in the data active = survival enhancement above about 18%;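 also: cells exposed to compounds for 16 hours before the ATP read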
H9c2 TAG inh: reduces triacylglycerol accumulation in H9c2 cells; inhibition, % at 12.5 µM; Nile Red lipid (TAG) fluorescence; cells loaded with 200 µM oleic acid; AID 651582; actives 0.66% (n = 230,000);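 active = pattern-corrected inhibition of lipid staining of at least 50% with the nuclear-stain viability signal not falling by more than 50%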;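 also: 0% = DMSO wells and 100% = triacsin C control wells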
Jurkat NFkB inh: inhibitors of the PMA/ionomycin-induced NF-kB reporter in Jurkat cells; actives 0.53% (n = 330,000); PMA/ionomycin-induced NF-kB luciferase reporter, luminescence; inhibition, % at 4 µM; in the data active = inhibition above about 50%
697 NFkB inh: inhibitors of the PMA/ionomycin-induced NF-kB reporter in 697 B cells; AID 435022; 697 B-cell NF-kB luciferase reporter, 16 h; actives 0.33% (n = 330,000); inhibition, % at 4 µM; in the data active = inhibition above about 35%
Hep lipid drop: modulators of hepatic lipid droplet formation | AML12 mouse hepatocytes, oleate lipid droplets, BODIPY imaging | inhibition, % at 6.5 µM | actives 0.4% (n = 240,000);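 active = lipid droplet intensity inhibited by at least 50%, with more than 500 cells counted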
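Assay system: AML12 hepatocytes (mouse); Probe or stimulus: oleic acid at 100 µM to induce lipid droplet formation; Dosing: compound at 6.5 µM only; Schedule: compound with oleate, overnight; Detection: fluorescence imaging, 20x objective, two fields per well; Measure: % inhibition of lipid droplet signal.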
697 NFkB conf: lowers PMA/ionomycin-induced NF-kB signal in 697 B cells; shares compounds with 697 NFkB inh; 697 B-cell NF-kB luciferase, 16 h; inhibition, % at 4 µM; actives 35% (n = 2,000); AID 449746; in the data active = inhibition mostly above about 28%, no sharp cut-off; inactive = mostly below about 22%
* = called active by the depositor; . = no result given; ! = not active in a repeat. Compounds with a hit are over-represented: about 1.8% of the library has one in this group of screens.

SMILES	Gli-Sufu antag	iPSC survival up	H9c2 TAG inh	Jurkat NFkB inh	697 NFkB inh	Hep lipid drop	697 NFkB conf
CNS(=O)(=O)c1cccc(C(=O)OCC(=O)N2c3ccccc3CC2C)c1 (stereo not drawn)	3	2	4	1	36*	-4	-7
CCn1c(=S)[nH]c2cc(S(=O)(=O)N3CCCCC3)ccc21	32	0	.	3	36*	3	30*
COCCCNC(=S)Nc1ccc2nc3n(c(=O)c2c1)CCCCC3	-3	0	0	-10	35*	-38	4
CC1CCc2c(sc3nc(C(C)(C)C)nc(N4CCN(C(=O)CCl)CC4)c23)C1 (stereo not drawn)	10	0	91*	23	40*	19	27*
CCCN1C(=O)c2ccc(C(=O)Nc3ccc4c(c3)OCO4)cc2C1=O	-12	0	4	4	36*	2	-2
c1ccc2c(c1)CCN(c1nc3cc4c(cc3s1)OCCO4)C2	18	-3	5	-44	-382	.	-358
COc1cc2c(cc1NC(=O)CSCC(=O)O)oc1ccccc12	-4	0	-14	3	36*	.	-1
Cc1ccc(N(C)S(=O)(=O)c2cc(-c3cnc(C4CC4)o3)ccc2C)cc1	-5	1	.	15	-10	-81	.
CC(=O)c1c(C)[nH]c(C(=O)OCC(=O)Nc2sc3c(c2C#N)CCC(C)C3)c1C (stereo not drawn)	23	0	-3	6	-18	-13	.
CCOc1ccc(S(=O)(=O)N2CCOCC2)cc1NC(=O)CCOc1ccc(C(C)(C)C)cc1	17	1	-20	8	-25	.	.
CC(=O)Nc1cccc(C(=O)/C=C/c2ccc(/C=C/C(=O)c3cccc(NC(C)=O)c3)cc2)c1	.	.	.	13	-293	-13	-46
Cc1ccc(C(=O)Nc2cccc(NC(=O)c3ccc(C)c([N+](=O)[O-])c3)n2)cc1[N+](=O)[O-]	3	0	.	1	-5	-8	.
NC(=O)c1sc2nc3c(cc2c1N)CCC3	-21	0	-6	-25	-20	30	.
Cc1cn(-c2cc(C(=O)Nc3ccc(C)c(NC(=O)C(=O)c4c[nH]c5ccccc45)c3)cc(C(F)(F)F)c2)cn1	4	0	124*!	9	37*	-26	-20
CC(=O)c1cccc(N/C=C\C(=O)c2ccc(C)cc2)c1	-84	-3	17	.	.	17	.
Cc1nn(-c2cccc(Cl)c2)c(Cl)c1/C=N/NC(=O)c1cccs1	-39	2	.	-36	-314	-1	-24
CC(=O)c1c(C(C)=O)c(C)n(-c2cccc([N+](=O)[O-])c2)c1C	-2	-1	.	24	36*	23	12
NC(=O)c1nsc(C(=O)N(c2ccccc2F)C(C(=O)NCc2ccccc2)c2ccc(O)cc2)c1N (stereo not drawn)	13	1	.	44	35*	-10	22
Cc1cc(NC(=O)c2ccccc2)nc2c1c(=O)oc1ccccc12	2	0	5	-6	35*	-2	10
CC1CN(C(=O)c2c(Br)cnn2C)CC(C)O1 (stereo not drawn)	2	4	.	12	19	0	.
O=C(/C=C/[C@H]1O[C@@H](n2cnc3c(NC(=O)c4ccccc4)ncnc32)[C@H](O)[C@@H]1O)NCc1ccco1	.	2	.	.	.	.	.
CC(C)(C)OC(=O)C[C@H]1C/C=C\C[C@H](CC(=O)N[C@H](CO)Cc2ccccc2)C(=O)N[C@H](Cc2ccccc2)COC1=O	0	3	-1	-8	-13	.	.
COc1cccc(NC(=O)c2cc([N+](=O)[O-])ccc2NCc2cccnc2)c1	18	1	.	10	11	-20	.
COc1ccc(C(=O)Nc2ccc(OC)c([N+](=O)[O-])c2)cc1Br	12	-2	0	7	39*	-2	35*
O=C(Nc1nc2c(Br)cc(Br)cc2c(=O)s1)c1ccco1	10	-1	-8	15	36*	0	37*
SMILES	Gli-Sufu antag	iPSC survival up	H9c2 TAG inh	Jurkat NFkB inh	697 NFkB inh	Hep lipid drop	697 NFkB conf
COc1cc(CN(C2CCCCC2C)S(=O)(=O)c2ccc(S(=O)(=O)NC3CC3)cc2)cc(OC)c1OC (stereo not drawn)	15	3	.	-7	36*	-20	-1
CCOC(=O)Cc1csc(NC(=S)NC(=O)c2ccc(Cl)cc2)n1	9	-2	5	9	45*	.	76*
COc1ccc(-c2ccc(OC)c([C@H]3[C@H]4C=CC[C@@H](C)[C@@H]4C(=O)N3Cc3ccccc3)c2)cc1OC	18	-2	4	9	32	-40	.
O=S(=O)(NCc1ccccn1)c1cc(Cl)ccc1Cl	8	1	-5	-32	-44	4	.
O=C1/C(=C2\C(=O)N(Cc3ccc(F)cc3)c3ccccc32)SC(=S)N1CCS(=O)(=O)O	5	0	.	5	-1	.	.
COc1ccc(C2C(C#N)=C(N)OC(C(C)(C)C)=C2C#N)cc1OC (stereo not drawn)	4	-3	.	2	24	.	.
Cc1c(CCC(=O)N2CCC(C(=O)O)(c3ccccc3)CC2)c(=O)oc2cc3oc4c(c3cc12)CCCC4	9	-1	.	-1	53*	.	37*
CC(=O)c1sc(Nc2ccccc2)nc1C	.	0	.	.	.	.	.
COc1ccc(-n2ncc3c(N4CCC(C(N)=O)CC4)ncnc32)cc1	-87	0	.	-70	60*	-3	45*
CCn1c(=O)cc(SCC(=O)N2CCCCC2)c2ccccc21	32	0	.	24	58*	.	42*
CC(C)c1nc(SCC(=O)Nc2nc3c(s2)CCCC3)c2ccccc2n1	8	1	.	-3	-170	33	.
Cc1cccnc1C1=NOC(Cc2ccccc2)C(=O)N1Cc1ccccc1F (stereo not drawn)	.	2	-6	.	.	.	.
O=C(NCCC1CCCCN1S(=O)(=O)c1ccc(Cl)cc1)C(=O)NCc1ccncc1 (stereo not drawn)	25	0	0	3	45*	.	43*
COc1cccc(C2/C(=C(\O)c3ccc4c(c3)OCCO4)C(=O)C(=O)N2CCCN2CCOCC2)c1OC (stereo not drawn)	-5	0	.	10	3	-4	.
COc1ccc(CN2CCC(C)CC2)cc1OCc1ccccc1	33	0	.	-1	-10	-12	.
Cc1oc(-c2ccc(Cl)cc2)nc1CS(=O)CC(=O)NCc1ccco1 (stereo not drawn)	-1	2	.	16	-13	6	.
CCC(C)[C@H](N)c1nnc(SCC(=O)c2ccc(Cl)cc2)o1 (stereo partly drawn)	26	-2	.	8	44*	-6	32*
O=C1NCCO1	-18	0	6	1	25	.	.
O=C(c1ccc(Cn2c(=S)[nH]c3cc4c(cc3c2=O)OCO4)cc1)N1CCN(c2ncccn2)CC1	.	.	.	19	56*	-7	-7
